Experimental data: paper PMC6363535 (Journal of pharmaceutical and biomedical analysis, 2018)
Values after ≈ are worked out from the molar mass of the structure shown.

Columns and labels:
mAb 2G11G4 [1] = test: indirect competitive ELISA; type: binding, mouse; conditions: for Cross reactivity: (IC50 of dihydroartemisinin/IC50 of the other compound) × 100; for IC50: icELISA, mAb 2G11G4, coating antigen 9-O-succinyldihydroartemisinin-OVA
mAb 2G11G4 [2] = test: colloidal gold-based lateral flow immunoassay; type: binding, mouse; conditions: for dipstick cross-reaction: drug concentration less than 100 ng/mL; for dipstick test line: standards at 100 ng/mL; for dipstick inhibition: standards at 500 ng/mL
Outline: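 Anti-DHA mAb adsorbed onto 30 nm colloidal gold at pH 7.8, blocked with BSA, pelleted and resuspended in 0.01 M PBS pH 7.0. Gold-mAb was used at 30 μg/mL. Capture lines on nitrocellulose were 9-O-succinyl-DHA-BSA (1 mg/mL, test) and goat anti-mouse IgG (0.4 mg/mL, control), 5 mm apart. Aqueous DHA standards were 0–100 ng/mL. Indicator range is the lowest concentration at which the test line disappears visually.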

[3] = general statement, no reference given; cited from earlier work
mAb 3D82G7 = conditions: cited from earlier work
[4] = test system: artemisinin antibody developed earlier; conditions: cited from earlier work
[5] = buffer solution (pH=7.4); cited from earlier work
[6] = time course of DHA degradation in malaria culture, measured by icELISA; type: in vitro ADME, Plasmodium falciparum

Structure (SMILES)	IC50 (mAb 2G11G4 [1])	Cross reactivity (mAb 2G11G4 [1])	dipstick cross-reaction (mAb 2G11G4 [2])	dipstick test line (mAb 2G11G4 [2])	dipstick inhibition (mAb 2G11G4 [2])	also measured
CO[C@H]1O[C@@H]2O[C@@]3(C)CC[C@H]4[C@H](C)CC[C@@H]([C@H]1C)[C@@]24OO3 [Artemether]	>20 µg/mL	<0.02%	did not cross-react	showed obvious color	no inhibition	water solubility [3]: poor water solubility
C[C@@H]1CC[C@H]2[C@@H](C)C(=O)O[C@@H]3O[C@@]4(C)CC[C@@H]1[C@]32OO4 [Artemisinin]	0.00222 µg/mL (≈ 0.00786 µM)	52.3%	did not cross-react	showed obvious color	different degrees of inhibition	water solubility [3]: poor water solubility
C[C@H]1[C@H](OC(=O)CCC(=O)O)O[C@@H]2O[C@@]3(C)CC[C@H]4[C@H](C)CC[C@@H]1[C@@]24OO3 [Artesunate]	0.0704 µg/mL (≈ 0.183 µM)	1.6%	did not cross-react	showed obvious color	different degrees of inhibition	Cross reactivity (mAb 2G11G4 [1]; listed as artesunate): low or no cross reactivity; cross-reactivity (mAb 3D82G7): 460%; cross-reactivity [4]: 650%
C[C@H]1[C@@H](O)O[C@@H]2O[C@@]3(C)CC[C@H]4[C@H](C)CC[C@@H]1[C@@]24OO3 [Dihydroartemisinin]	0.00116 µg/mL (≈ 0.00408 µM)	100%	–	–	–	indicator range (lowest concentration at which the test line was not visible) (mAb 2G11G4 [2]; dipstick, serially diluted standard DHA): 50 to 100 ng/mL; working range (IC20 – IC80) (mAb 2G11G4 [1]; DHA concentration causing 20–80% inhibition of the signal): 0.00026 to 0.00487 µg/mL; half-life [5]: 5.5 h; half-life at 200 nM ([6]; Plasmodium falciparum): 3.64 ± 0.48 h; half-life at 200 nM ([6]; culture medium only (no cells)): 5.56 ± 0.87 h; DHA concentration after 12 h of incubation ([6]; parasite culture at 5% parasitemia, starting concentration 200 nM): < 4 nM; half-life at 200 nM ([6]; red blood cells in culture medium at 5% hematocrit): 4.55 ± 0.69 h

More lines, main results first:

IC50 (mAb 2G11G4 [1])	Structure (SMILES)	Cross reactivity (mAb 2G11G4 [1])	dipstick cross-reaction (mAb 2G11G4 [2])	dipstick test line (mAb 2G11G4 [2])	dipstick inhibition (mAb 2G11G4 [2])	also measured
>20 µg/mL	CCN(CC)Cc1cc(Nc2ccnc3cc(Cl)ccc23)ccc1O [Amodiaquine]	<0.02%	–	–	–	–
>20 µg/mL	CCN(CC)CCCC(C)Nc1ccnc2cc(Cl)ccc12 (stereo not drawn) [Chloroquine]	–	–	–	–	–
>20 µg/mL	CCCCN(CCCC)CC(O)c1cc(Cl)cc2c1-c1ccc(Cl)cc1/C2=C/c1ccc(Cl)cc1 (stereo not drawn) [Lumefantrine]	<0.02%	–	–	–	–
>20 µg/mL	Clc1ccc2c(N3CCN(CCCN4CCN(c5ccnc6cc(Cl)ccc56)CC4)CC3)ccnc2c1 [Piperaquine]	<0.02%	–	–	–	–
